# Compound activity as filed in PubChem BioAssay.
# In the library only some 6.1% were active in any assay of this set; here they are far more common.
# WT yeast gro inh: growth inhibition of WT strain, primary screen, mitochondrial fusion inhibitor project, WT and mutant strains, chemical genetic; mitochondrial fusion phenotypic screen; inhibition, % at 10 µM; 190,000 tested, 2.1% active; AID 1362, 2008; in the data active means inhibition above about 58%; tested in S. cerevisiae
# Yeast lifespan up: compounds extending yeast replicative lifespan, primary screen, S. cerevisiae, OD615; S. cerevisiae growth with nicotinamide; deaD strain in restrictive glucose medium; inhibition of the nicotinamide effect, % at 10 µM; 130,000 tested, 0.68% active;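 active means inhibition above a set limit, placed 3 SD over the median of all compounds, cut at about 26% in these data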;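 further: 0% = nicotinamide-treated wells and 100% = cells grown without nicotinamide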
#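 Buffer or medium: CSMM-D glucose medium, restrictive; test system: modified budding yeast, DeaD strain; compound: single dose 10 µM compound, 0.25% DMSO; schedule: culture preincubation 4 h, compound exposure 48 h, both 30 °C; detection: optical density (absorbance) at 615 nm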
# Measles CPE: compounds protecting cells from measles virus cytopathic effect, primary screen, measles RdRp inhibitor project, single point, MLSMR library, absorbance; Measles virus-infected cells, CPE protection; protection (pct of control), % at 4 µM; 140,000 tested, 1.5% active; AID 841, 2007; in the data active means protection mostly above about 24%, no sharp cut-off; inactive means mostly below about 26%
# DAT uptake mod: changed hDAT dopamine uptake under cocaine IC80, either direction, primary screen, cocaine antagonist project, cell-based, LLC-PK1 hDAT, [14C]-dopamine uptake, MLSMR; LLC-PK1 hDAT cells, [14C]-dopamine uptake with cocaine IC80; actives deviate in either direction; B-score at 10 µM; 110,000 tested, 1.3% active; AID 449768, 2010;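 active means Z score or B-score, a plate-position-corrected score, falls beyond the plate's 99.7% confidence bounds, in either direction; inactive means both scores lie inside the 99.7% bounds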;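 further: scored against the spread of the other compound wells on the same plate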
# Target sequence (Q01959 whole entry, looked up): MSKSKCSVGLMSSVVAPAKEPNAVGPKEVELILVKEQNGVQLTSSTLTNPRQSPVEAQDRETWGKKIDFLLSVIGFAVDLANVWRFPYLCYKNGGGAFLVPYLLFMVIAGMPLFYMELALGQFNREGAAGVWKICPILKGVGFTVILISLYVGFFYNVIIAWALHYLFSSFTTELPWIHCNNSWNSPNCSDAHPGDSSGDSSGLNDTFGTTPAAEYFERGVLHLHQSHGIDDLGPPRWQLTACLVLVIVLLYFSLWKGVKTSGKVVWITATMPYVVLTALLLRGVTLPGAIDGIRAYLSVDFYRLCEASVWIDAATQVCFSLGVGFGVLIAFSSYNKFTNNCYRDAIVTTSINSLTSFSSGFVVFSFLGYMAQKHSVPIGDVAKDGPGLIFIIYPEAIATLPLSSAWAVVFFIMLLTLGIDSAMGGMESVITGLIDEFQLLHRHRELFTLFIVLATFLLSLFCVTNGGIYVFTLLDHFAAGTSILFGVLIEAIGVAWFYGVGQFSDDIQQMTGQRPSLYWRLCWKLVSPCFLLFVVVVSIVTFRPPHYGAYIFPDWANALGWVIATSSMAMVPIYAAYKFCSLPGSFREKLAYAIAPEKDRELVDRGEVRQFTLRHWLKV
# RAM network inh: inhibitors of the yeast RAM network, primary screen, dse1pr::URA3 reporter, 5-FOA selection; S. cerevisiae dse1pr::URA3 reporter, 5-FOA growth OD615, 2 d; analog-sensitive cbk1-as2 kinase mutant strain; inhibition, % at 50 µM; 190,000 tested, 1.8% active;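 active means inhibition above a set limit, 3 SD over mean compound inhibition, cut at about 8.4% in these data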;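 further: 0% = DMSO-only wells with no growth and 100% = 10 µM 1-NA-PP1 full growth; inhibition rescues growth on 5-FOA so higher OD means more RAM inhibition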
# BB579 growth dn: growth inhibitors of yeast BB579 in restrictive medium, primary screen, yeast lifespan-shortening project, S. cerevisiae; inhibition, % at 10 µM; 140,000 tested, 0.51% active; OD615, 48 h;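 active means inhibition above a set limit, 3 SD over the mean compound inhibition, cut at about 44% in these data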
#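 Test system: Saccharomyces cerevisiae DeaD strain BB579, replicative lifespan model yeast | Buffer or medium: Restrictive CSMM-D medium | Doses: One dose, 10 µM compound with 0.25% DMSO | Incubation: 48 h exposure, 30 °C | Detection: Culture absorbance at 615 nm | Control set: Amphotericin B at 10 µg/mL as positive control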
# * marks the source's active call; other numbers are inactive results; . = no result given.
SMILES,WT yeast gro inh,Yeast lifespan up,Measles CPE,DAT uptake mod,RAM network inh,BB579 growth dn
C=CCn1c(SCC(=O)c2ccccc2)nnc1-c1cc2ccccc2o1,8,-7,6,-0.32,4,-28
O=C1CSC(c2ccc(F)cc2)N1c1nc2ccccc2s1 (stereo unspecified),75*,1,22,.,2,-65
Cc1ccc(-c2csc(NC(CO)c3nc4ccccc4n3CCOCCO)n2)cc1 (stereo unspecified),.,.,.,2.8*,.,.
O=C(Nc1ccc(Cl)c(Cl)c1)c1cccc(S(=O)(=O)NCc2cccnc2)c1,76*,-8,3,.,-1,-34
CCCCOCCCn1c(-c2ccco2)nc2nc3ccccc3nc21,8,-22,8,3.5*,2,-55
Cc1nn(-c2ccccc2)c(N)c1Sc1ccccc1[N+](=O)[O-],1,10,46*,.,0,-9
CCn1c(C)cc(/C=C2/SC(=S)NC2=O)c1C,21,-2,11,.,5,-57
O=C(NC(=S)NCCC1=CCCCC1)c1cncc(Br)c1,26,0,13,.,2,-26
CCCC(=O)N1CCN(c2ccc(NC(=O)c3cc4ccccc4o3)cc2)CC1,2,-7,60*,0.42,3,-15
COc1ccc(C(C)=O)cc1CSc1nc2ccccc2c(=O)n1-c1cccc(C)c1,65*,0,18,.,7,-31
CCc1ccc(/C=C2/Sc3ccccc3N(CC(=O)NCCCOC)C2=O)cc1,-2,.,.,.,9.8*,.
COc1ccc(C(=O)NCC(=O)NCC2COc3ccccc3O2)cc1 (stereo unspecified),2,-17,4,-0.62,2,-35
COc1ccc(CC(=O)NNC(=O)c2cnccn2)cc1,8,5,24,.,3,-22
CC1Cc2ccccc2N1c1nc(C2CC2)nc2c1nnn2Cc1ccccc1 (stereo unspecified),27,.,22,-0.35,5,-18
Cn1c(Cl)cnc1C1CC(=O)c2cc(Cl)ccc2O1 (stereo unspecified),0,1,5,-1.1,1,-24
CCN(CC)c1ccc(/C=C2\C(=O)c3ccc(C(=O)O)cc3C2=O)cc1,5,3,4,.,10*,-62
Cc1cccc(NC(=O)CN(c2ccc(C(C)C)cc2)S(=O)(=O)c2c(C)nn(C)c2C)n1,10,-3,15,0.34,0,-24
CC(C)(C)NC(=O)N1CCCC(C(=O)c2cccc(Cl)c2)C1 (stereo unspecified),-7,.,.,.,-1,.
CCCCCn1c(NC2CCCCC2)nc2c1c(=O)[nH]c(=O)n2C,8,.,.,2.9*,.,.
CN1C(=O)C2(N=c3ccccc3=N2)c2ccccc21,-11,-35,4,0.18,1,57*
CCN1C(=O)/C(=C/C=C2/CCCN2C)OC1=S,-5,.,.,.,-2,.
O=C(c1ccc([N+](=O)[O-])cc1)N(Cc1ccc(Br)cc1)N1C(=O)CCCC1=O,22,-15,8,-7.4*,1,-46
COc1cccc(-n2c(C)nnc2SCC(=O)Nc2ccccc2N2CCOCC2)c1,5,-10,5,-0.74,1,-7
Cn1cnc(S(=O)(=O)Nc2ccc(OC(F)(F)F)cc2)c1,-10,.,.,.,1,.
COc1ccc(/C=N/OCC(=O)N2CC3(C)CC2CC(C)(C)C3)cc1OC (stereo unspecified),6,-7,44*,2.8*,-1,-48
SMILES,WT yeast gro inh,Yeast lifespan up,Measles CPE,DAT uptake mod,RAM network inh,BB579 growth dn
Cn1nc(-c2ccc(C(=O)Nc3cccc(Cl)c3)cc2)c2ccccc2c1=O,-8,-5,38*,-1*,0,-27
Cc1nc(-c2ccccc2)sc1C(=O)O,-12,.,.,.,0,.
CNC(=O)c1nnsc1S(=O)(=O)c1ccc(Cl)cc1,69*,.,.,.,0,.
Oc1ccc2ccccc2c1C=Nc1ccccc1-c1nc2ccccc2[nH]1,-6,39*,2,1.1,-1,-39
O=C(c1ccco1)N(Cc1cccc([N+](=O)[O-])c1)c1ccc(Br)cc1,47,.,.,.,9.3*,.
COc1cccc(NC(=O)c2ccncc2)c1,4,-20,7,-0.085,0,11
O=C1CC(N(C(=O)c2ccco2)c2cccc(Cl)c2)C(=O)N1c1cccc(Cl)c1 (stereo unspecified),15,-7,12,-0.24,1,-24
O=c1cc(N2CCCCC2)c(-c2ccccc2)n[nH]1,12,.,.,.,3,.
O=S(=O)(NCc1cccc(C(F)(F)F)c1)NCc1ccccc1F,-5,.,.,.,0,.
O=C(NNC(=S)NC(=O)c1cccnc1)c1ccc(Cl)cc1,2,43,2,0.079,1,-18
COc1cccc(C(=O)NC2CCN(CC(=O)Nc3cccc(C)c3C)CC2)c1,16,.,.,.,1,.
Cc1nn(Cc2cccc(C(=O)NCC(C)C)c2)c(C)c1Br,16,.,27*,1.9,0,-12
CSc1nc(N2CCOCC2)c2ccccc2n1,13,-19,9,-0.89,0,-19
CC(=O)Nc1cccc(NC(=O)Nc2ccc(C(C)=O)cc2)c1,1,-11,44*,-0.44,1,-88
COc1ccc(N=C2NC(=O)/C(=C\C=C\c3ccccc3)S2)cc1,15,.,.,.,1,.
Cc1ccc2c(c1)-c1nc3ccccc3cc1C2=NC1CCCCC1,33,-10,18,.,2,47*
O=S(=O)(NC1CC1)c1ccc(S(=O)(=O)N2CCc3ccccc32)cc1,-20,8,44*,0.044,3,-18
COc1ccc(-c2nn(CCC(=O)O)cc2/C=C2\SC(N)=NC2=O)cc1OC,5,0,9,.,3,-13
CCN(CC)S(=O)(=O)c1cc(C(=O)OCC(=O)Nc2cccc(S(=O)(=O)N(C)C)c2)ccc1F,6,.,.,.,9.2*,.
CCCCC(=O)Nc1ccc(NC(=O)c2ccc([N+](=O)[O-])cc2)cc1OC,5,5,7,.,9.1*,-37
Cc1nc(CC(=O)c2c(C)cc(O)cc2O)cs1,5,1,13,-0.82,2,-42
Cn1c(=O)n(C)c2cc([N+](=O)[O-])c(N3CCN(C(=O)C(C)(C)C)CC3)cc21,-13,.,.,.,-1,.
CC1CCCCN1CC(O)COCCC12CC3CC(CC(C3)C1)C2 (stereo unspecified),51,.,.,.,1,.
O=CN(/C=C1\Sc2ccccc2C1=O)Cc1ccccc1,11,48*,6,0.026,0,-26
COc1ccc(C(=O)N/N=C/c2cc3ccccc3[nH]c2=S)cc1,8,6,21,-1.5,9.5*,-67
